The list is not random: actives were taken first. Their share in the collection is about 3.5%.
Cneo AK release = Cryptococcus neoformans cell lysis inducers, primary screen, AK release luminescence, single concentration. C. neoformans lysis, adenylate kinase release luminescence, 4 h; normalised: neutral wells 0, clomiphene wells 100. lysis activity, % at 15 µM. hit rate 0.2% among 360,000;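 active means mean lysis activity across replicates of at least 80%, whatever share of replicates individually reach that level; inactive means mean lysis activity below 80%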
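Material – Cryptococcus neoformans yeast cells · Quantity – 5 × 10^6 yeast cells/mL · Buffer or medium – YPD medium · Compound – single dose · Timing – 4 h static compound exposure, 37 °C, read 1 h post-reagent · Signal – adenylate kinase release luminescence · Read-out basis – lysis from increased AK signal · Benchmarks – Clomiphene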
MITF TRPM1 HTS = activators of MITF-driven TRPM1 promoter reporter, primary screen, cell-based, SK-MEL-5, luciferase, single point; AID 588334, 2011; SK-MEL-5 TRPM1-promoter luciferase, 24 h; % of positive control, neutral wells = 0; hit rate 0.75% among 300,000; activation, % at 12.5 µM;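 active means mean activation of at least 80% with every replicate also reaching 80%; inconclusive means mean reaches 80% but some replicate falls short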;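 further: 0% = neutral control wells and 100% = parthenolide positive control wells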
Wnt act = Wnt/beta-catenin pathway activators, primary screen, cell-based, plate reader, single point; Wnt/beta-catenin reporter cell assay, activator; activation, % at 9.35 µM; hit rate 1.2% among 300,000; in the data active means activation above about 30%, passing the limit was not always enough; inconclusive means no clear call, values can overlap the other calls;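 further: 0% = neutral control wells and 100% = positive control wells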
esBAF inh = Bmi1 luciferase reporter increase in mESCs, primary screen, esBAF inhibitor project, mouse ES cells, Bmi1 luciferase knock-in, single point | 24 h; 100% = twice the neutral-well signal | reporter increase, % at 12.5 µM | hit rate 2% among 350,000 | AID 602393, 2012; in the data active means activation above about 40%; inconclusive means no clear call, values can overlap the other calls;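 further: 0% = median of the plate's neutral control wells and 100% = double that signal; a rise in the Bmi1 reporter signal indicates esBAF inhibition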
ERAP1 inh = human ERAP1 aminopeptidase inhibitors, primary screen, biochemical, single point, plate reader; Endoplasmic reticulum aminopeptidase 1 (Homo sapiens), Q9NZ08; recombinant ERAP1, Leu-AMC fluorescence, 60 min; inhibition, % at 10.7 µM; hit rate 0.15% among 340,000; AID 652197, 2013;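 active means mean replicate inhibition of at least 30%, or all replicates individually reaching that 30% level; inactive means mean below 30% and not every replicate reaching it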;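 further: 0% = neutral control wells and 100% = L-leucinethiol positive control wells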
Target sequence (Q9NZ08 whole entry, looked up): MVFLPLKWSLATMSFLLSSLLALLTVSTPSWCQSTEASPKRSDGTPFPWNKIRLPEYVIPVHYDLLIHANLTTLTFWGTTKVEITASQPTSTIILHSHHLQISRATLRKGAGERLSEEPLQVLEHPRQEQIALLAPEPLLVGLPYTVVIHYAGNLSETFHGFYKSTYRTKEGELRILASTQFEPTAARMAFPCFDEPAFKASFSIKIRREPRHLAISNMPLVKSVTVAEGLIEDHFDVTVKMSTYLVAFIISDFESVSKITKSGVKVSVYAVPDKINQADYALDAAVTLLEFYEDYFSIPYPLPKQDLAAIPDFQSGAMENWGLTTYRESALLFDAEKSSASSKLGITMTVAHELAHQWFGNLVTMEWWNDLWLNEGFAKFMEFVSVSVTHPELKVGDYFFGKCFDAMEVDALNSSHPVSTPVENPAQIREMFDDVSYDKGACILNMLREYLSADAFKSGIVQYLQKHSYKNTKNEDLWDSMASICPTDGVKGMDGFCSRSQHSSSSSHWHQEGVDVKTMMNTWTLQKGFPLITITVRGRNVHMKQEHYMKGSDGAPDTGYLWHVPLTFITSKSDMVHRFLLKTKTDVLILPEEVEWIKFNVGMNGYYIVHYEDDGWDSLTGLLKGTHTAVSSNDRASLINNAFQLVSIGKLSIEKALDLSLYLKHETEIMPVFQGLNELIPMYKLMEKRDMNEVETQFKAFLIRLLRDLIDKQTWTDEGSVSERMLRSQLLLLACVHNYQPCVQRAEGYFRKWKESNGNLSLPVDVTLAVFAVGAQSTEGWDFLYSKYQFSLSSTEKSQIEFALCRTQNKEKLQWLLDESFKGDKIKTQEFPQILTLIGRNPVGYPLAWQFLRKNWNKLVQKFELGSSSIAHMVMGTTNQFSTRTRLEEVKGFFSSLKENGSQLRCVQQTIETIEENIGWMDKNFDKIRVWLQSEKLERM
HIV Env fusion = inhibitors of HIV-1 Env-driven cell-cell fusion, primary screen, HeLa-JRFL effector, CEM21 target cells, luciferase; hit rate 1.1% among 360,000; inhibition, % at 12.3 µM;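 active means mean replicate inhibition score of at least 50 and every replicate individually at or above 50; inconclusive means only one of the two criteria met; inactive means mean below 50 and not all replicates reaching 50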;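 further: 0% = plate neutral controls and 100% = maraviroc near 300 nM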
* hit, by the source's call; ? = inconclusive; . = not tested or not shown; [ ] = remark or other dose.

SMILES	Cneo AK release	MITF TRPM1 HTS	Wnt act	esBAF inh	ERAP1 inh	HIV Env fusion
C[C@H]1CN([C@@H](C)CO)C(=O)c2cccc(NS(=O)(=O)c3cccs3)c2O[C@@H]1CN(C)C(=O)Nc1ccc2c(c1)OCO2	-1	.	.	9	0	.
COCCn1c(SC(C)C(=O)NC2CCCCC2C)nc2ccccc2c1=O (centres undefined)	2	-5	2	-1	0	75*
CCOc1ccc(N(CC(=O)NCCSCc2ccc(Cl)cc2)S(C)(=O)=O)cc1	2	.	-4	5	-1	80*
COc1cccc(/C=C/C(=O)Oc2ccc(C(=O)c3ccc(F)cc3)cc2)c1	.	1	6	.	-4	.
CN(C)c1ccc(/C=C(/C#N)C(=O)NCc2ccccc2)o1	.	61	13	48*	.	-11
CCC(=O)Nc1ccc2c(c1)C(=O)N(C)C[C@H](OC)[C@@H](C)CN(Cc1ccccc1F)[C@H](C)CO2	-2	.	.	0	1	.
O=c1c2ccccc2oc2ccccc12	1	.	-1	24	-1	.
COC(=O)c1oc2ccccc2c1NC(=O)c1ccccc1O	-19	-18	0	-5	3	14
Cc1ccc2c(Cl)c(C(=O)Nc3cc(C)on3)sc2c1	-2	53	42*	60*	.	-264
COc1ccc(C(=O)Nc2cccc3ccccc23)cc1	1	.	0	52*	0	-5
O=C(C[C@H]1CC[C@H]2[C@@H](COC[C@H](O)CN2C(=O)C2CCOCC2)O1)NCc1ccncc1	0	.	.	3	0	-2[16.7 µM]
CNC(=O)C[C@@H]1CC[C@H]2[C@H](COc3ccc(NC(=O)Nc4ccccc4)cc3C(=O)N2C)O1	-1	.	.	2	-2	0[16.7 µM]
COc1ccc(-c2noc(CCCC(=O)O)n2)cc1	2	.	.	-78	.	84*
O=C(C[C@@H]1CC[C@@H](NC(=O)CN2CCOCC2)[C@@H](CO)O1)NCc1cccc(F)c1	-1	.	.	2	0	8[16.7 µM]
C[C@H](CO)N1C[C@H](C)[C@@H](CN(C)Cc2ccc(C(F)(F)F)cc2)Oc2ccc(NC(=O)CCCN(C)C)cc2C1=O	5	.	.	-8	-1	1[16.7 µM]
Cc1ccc(NC(=O)c2sc(N)nc2C)cc1	-5	51	7	50*	1	-20
Cc1cc(C(=O)Nc2nc3ccc(Cl)cc3s2)nn1C	-4	.	60*	.	3	-147
O=C(N[C@H]1CC[C@@H](CCNS(=O)(=O)c2ccc(F)cc2)O[C@H]1CO)C1CCCC1	1	.	.	3	-1	15[16.7 µM]
CSc1ccccc1N=Cc1nc(-c2ccccc2)oc1O	-4	15	.	52*	.	.
CCc1ccc2oc(C(=O)NCc3ccncc3)c(C)c2c1	0	17	.	15	.	62*
COc1ccccc1C(=O)Nc1ccc2c(c1)OC[C@H](C)N(C(C)=O)C[C@@H](C)[C@H](OC)CN(C)C2=O	-1	.	.	2	.	14[16.7 µM]
C[C@@H]1CCCCO[C@@H](CN(C)C(=O)Nc2cccc3ccccc23)[C@H](C)CN([C@H](C)CO)C(=O)c2cc(NS(=O)(=O)c3cccs3)ccc2O1	0	.	.	10	1	-32[16.7 µM]
CCC(=O)Nc1nc2c(OC)ccc(OC)c2s1	2	-10	7	-4	2	-48
Cc1ccc(/C=N/N2CCN(c3ccccc3)CC2)cc1	.	73	7	.	2	-45
Nc1c(C(=O)N/N=C/c2ccccc2)cnn1-c1ccccc1	-2	64	0	48*	3	-34
SMILES	Cneo AK release	MITF TRPM1 HTS	Wnt act	esBAF inh	ERAP1 inh	HIV Env fusion
CN(C)c1ccc(C=C2SC(=S)NC2=O)cc1	4	21	-1	54*	-2	-21
COc1ccc(Cl)cc1NC(=O)C1CCCO1 (centres undefined)	3	13	.	-6	.	.
CN1C[C@H]2[C@@H](c3ccccc31)[C@@H](CO)N2C(=O)C1CCCC1	0	.	.	1	0	.
COc1cc2ccccc2cc1C(=O)Nc1ccccc1Cl	-1	36	45*	?	-3	-112
O=C(Nc1ccc(Oc2ccccc2)cc1)C1CCCO1 (centres undefined)	.	80	.	52*	.	.
Cc1noc(C)c1NC(=O)N(C)C[C@@H]1Oc2ccc(NC(=O)Cn3cnnn3)cc2C(=O)N([C@@H](C)CO)C[C@@H]1C	0	.	.	-2	1	.

From PubChem
